PRMT1 FP inh – PRMT1 (human) inhibition, primary screen; Q99873; recombinant PRMT1, activity-based probe fluorescence polarization; inhibition, % at 2.79 µM; 1.3% of 370,000 active;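 active = inhibition above about 21% made by adding two undisclosed values, limit read from the data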
Apaf-1 inh – inhibitors of human Apaf-1 apoptosome | O14727 | reconstituted apoptosome caspase-3 activity, DEVD-Rh110 fluorescence | inhibition, % at 20 µM | 0.71% of 330,000 active | AID 489030; active = inhibition of at least 40% at 20 µM;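 note: plate controls were DMSO wells for no effect and DEVD-CHO caspase inhibitor wells for full effect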
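System: reconstituted apoptosome with Apaf-1, cytochrome c, caspase-9, procaspase-3, dATP; Signal: Rh110 fluorescence intensity; Schedule: 30 min compound preincubation, 50 min activation, room temperature; Reagent: cytochrome c trigger plus (Z-DEVD)2-Rh110 caspase-3 substrate.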
GSTO1 inh – counter-screen for RBBP9 inhibitors: inhibitors of human GSTO1. P78417. recombinant GSTO1, activity-based probe fluorescence polarization. inhibition, % at 5.96 µM. 1.1% of 300,000 active. AID 1974;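 active = inhibition above the campaign mean inhibition plus 3 SD, cut at about 35% in these data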;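 note: 0% = GSTO1-1 with DMSO and 100% = wells lacking GSTO1-1 enzyme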
TDP2 absorb – TDP2 (human) inhibition, absorbance primary screen | O95551 | recombinant TDP2, T5PNP hydrolysis, p-nitrophenol absorbance 415 nm | inhibition, % at 12.8 µM | 0.34% of 370,000 active;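 active = inhibition above the mean of all tested compounds plus 3 SD, set per campaign, cut at about 25% in these data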;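 note: 0% = DMSO with enzyme and 100% = buffer with substrate but no TDP2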
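Read-out basis: percent inhibition. System: recombinant human TDP2. Buffer or medium: Mg2+-containing Tris-HCl buffer, pH 7.5. Repeats: single replicate. Timing: reaction 2 h, 37 °C. Benchmarks: high control without enzyme, low control DMSO plus TDP2. Probe or stimulus: 5 mM T5PNP. Doses: 12.8 µM only. Measured by: epi absorbance of p-nitrophenol freed from T5PNP by hydrolysis.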
PAD4 FP inh – blocks human protein arginine deiminase 4 | 0.41% of 330,000 active | Q9UM07 | recombinant PAD4, RCA probe fluorescence polarization | AID 485272 | inhibition, % at 6.36 µM;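 active = percent inhibition above a cutoff equal to the mean of all tested compounds plus 3 SD, cut at about 15% in these data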;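 note: 0% = PAD4 with RCA probe and DMSO and 100% = probe without PAD4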
Target sequence (Q9UM07 whole entry, looked up): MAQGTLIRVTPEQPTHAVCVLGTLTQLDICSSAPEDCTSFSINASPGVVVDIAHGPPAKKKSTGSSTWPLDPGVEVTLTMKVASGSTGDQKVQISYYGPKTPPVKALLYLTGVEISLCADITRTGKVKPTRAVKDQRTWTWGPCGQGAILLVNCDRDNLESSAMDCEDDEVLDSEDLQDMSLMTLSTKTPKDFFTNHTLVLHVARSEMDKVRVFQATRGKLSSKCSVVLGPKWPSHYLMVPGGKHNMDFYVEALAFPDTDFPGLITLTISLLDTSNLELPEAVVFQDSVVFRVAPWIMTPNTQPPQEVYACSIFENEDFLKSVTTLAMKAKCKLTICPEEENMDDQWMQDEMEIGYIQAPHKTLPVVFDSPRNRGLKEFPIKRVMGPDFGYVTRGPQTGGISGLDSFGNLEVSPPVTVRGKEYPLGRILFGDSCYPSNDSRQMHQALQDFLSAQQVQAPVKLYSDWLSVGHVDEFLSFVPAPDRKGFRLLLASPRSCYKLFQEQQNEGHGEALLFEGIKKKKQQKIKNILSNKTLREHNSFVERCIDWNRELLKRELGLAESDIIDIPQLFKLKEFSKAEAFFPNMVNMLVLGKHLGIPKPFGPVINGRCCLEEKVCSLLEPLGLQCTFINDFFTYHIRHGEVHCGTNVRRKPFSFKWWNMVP
PRMT1 inh conf – PRMT1 (human) inhibition, FP confirmation; shares compounds with PRMT1 FP inh; recombinant His-PRMT1, activity-based probe fluorescence polarization; inhibition, % at 2.79 µM; 42% of 3,300 active;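 active = mean inhibition across replicates above the hit cutoff derived for the earlier primary screen, cut at about 22% in these data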
Active calls of the source: *; · = no result given. Compounds with a hit are over-represented: about 2.6% of the library has one in this group of screens.

SMILES | PRMT1 FP inh | Apaf-1 inh | GSTO1 inh | TDP2 absorb | PAD4 FP inh | PRMT1 inh conf
COc1ccc(NS(=O)(=O)c2cc(NC(=O)C3CC3)ccc2N2CCCCC2)cc1 | 3 | 0 | -8 | 2 | -5 | ·
O=C(Nc1ccc(C(=O)O)cc1)/C(=C\c1ccco1)NC(=O)c1ccco1 | 47* | 0 | 11 | 2 | -7 | 8
CCCCN(CC)c1nc(N)c(C#N)c(CC#N)c1C#N | 2 | 19 | 5 | 0 | -9 | ·
O=C(SCC(O)C(O)CS)c1cccs1 (centres undefined) | 65* | -3 | 3 | -3 | -1 | 54*
Cc1ccc(NC(=O)CSc2nnc(-c3ccco3)c(-c3ccco3)n2)cc1 | 37* | 37 | 37* | 20 | -4 | 77*
CCNc1cccc2c1C(=O)N(C)C2=O | 44* | -3 | 5 | -2 | -4 | 46*
CN(Cc1ccccc1)C(=O)OCc1cn(Cc2ccc(Cl)cc2)nn1 | 5 | · | · | 2 | · | ·
O=C(CCC(=O)c1cccs1)NCCc1ccc(F)cc1 | 26* | 1 | 4 | 6 | -23 | -2
Cc1ccc(C)c(NC(=O)CSc2nnc(-c3ccccc3C)o2)c1 | -3 | 6 | -5 | 1 | 0 | ·
CC(Sc1nnc(C2CC2)n1C1CC1)C(=O)Nc1cccc(S(=O)(=O)N(C)C)c1 (centres undefined) | 37* | 11 | · | 3 | 2 | 0
Cc1ccc(S(=O)(=O)N2CCN(c3nn(C)c(=O)n(C)c3=O)CC2)cc1C | 3 | 4 | · | -1 | 3 | ·
C[C@H]1COc2cccc(N3CCSCC3)c2S(=O)(=O)N1C | 5 | · | · | 1 | · | ·
CCCc1cc(=O)oc2c3c(cc(OCC(=O)N[C@@H](C)C(=O)O)c12)OC(C)(C)CC3 | 2 | 2 | -7 | 4 | -8 | ·
O=[N+]([O-])c1ccc(N2CCN(Cc3ccccc3)CC2)c2c1no[n+]2[O-] | 54* | · | · | 13 | · | 19
O=C(Nc1ccc(C(O)(C(F)(F)F)C(F)(F)F)cc1)c1ccccc1C(F)(F)F | 3 | · | · | 1 | · | ·
CN1/C(=C/C(=O)c2ccc(Cl)cc2)Sc2cc3c(cc21)OCO3 | 33* | 11 | 2 | 3 | -1 | 3
CCCCNC(=O)Nc1cc(C)on1 | 2 | -4 | -6 | 2 | -6 | ·
O=C(Nc1ccccc1Cl)c1c(F)c(F)c(F)c(F)c1F | -1 | 11 | -4 | -9 | -1 | ·
Cc1cccc(NC(=O)n2ccc3ccc(-c4ccc5cc[nH]c5c4)cc32)c1 | 0 | · | · | 4 | · | ·
O=C(Nc1nc(-c2ccco2)c(-c2ccco2)s1)C1CC(=O)N(c2ccc3c(c2)OCCO3)C1 (centres undefined) | 38* | 18 | 1 | 0 | -5 | 10
OCc1cc(-c2ccccn2)no1 | -3 | -1 | 4 | -1 | -3 | ·
O=CN1CCc2scc[n+]2-c2ccccc21 | 41* | -5 | -4 | 13 | 3 | 30*
CC1=C(C(=O)O)N2C(=O)C(NC(=O)c3ccn(C)n3)C2SC1 (centres undefined) | 6 | -17 | 9 | 14 | 1 | ·
Cc1ccc2cc(CN(C(=O)c3ccco3)c3ccccc3)c(=O)[nH]c2c1 | 53* | 8 | -8 | -11 | -4 | -6
COc1ccc(C2(c3ccc(OC)cc3)NC(=O)N(CC(=O)NC3CCCC3)C2=O)cc1 | 0 | 10 | 7 | 1 | 4 | ·
CC(=O)C1=C(S(=O)(=O)c2ccc(C)cc2)CS(=O)(=O)C1 | 76* | 2 | · | -1 | · | 89*
CCOC(=O)c1c(N)sc(=S)c2c1CCC2 | 27* | 17 | 32 | -1 | 11 | 16
COc1ccc(N2C(=O)CC(NC34CC5CC(CC(C5)C3)C4)C2=O)c(OC)c1 (centres undefined) | 89* | -4 | 0 | 7 | 1 | 4
CC(=O)Nc1ccc(NC(=O)CNC(=O)c2sc3ccccc3c2Cl)cc1 | -1 | -10 | -10 | -4 | -8 | ·
Nc1c(C(=O)NC2CCCC2)sc2nc(-c3cccs3)ccc12 | 53* | 11 | 1 | -5 | -2 | 4

Assay outcomes from PubChem.
